Measurements taken from ChEMBL document CHEMBL1132940, “Pharmacophore/receptor models for GABA(A)/BzR subtypes (alpha1beta3gamma2, alpha5beta3gamma2, and alpha6beta3gamma2) via a comprehensive ligand-mapping approach” (J Med Chem, 2000).

Key:
[1] = target: T1, GABA-A receptor; alpha-1/beta-3/gamma-2 (Homo sapiens, UniProt P14867+P18507+P28472); assay: Binding affinity for human recombinant gamma-aminobutyric-acid (GABA) A receptor alpha-1-beta-3-gamma-2; format: protein-complex assay
T1 sequence (P14867 whole entry): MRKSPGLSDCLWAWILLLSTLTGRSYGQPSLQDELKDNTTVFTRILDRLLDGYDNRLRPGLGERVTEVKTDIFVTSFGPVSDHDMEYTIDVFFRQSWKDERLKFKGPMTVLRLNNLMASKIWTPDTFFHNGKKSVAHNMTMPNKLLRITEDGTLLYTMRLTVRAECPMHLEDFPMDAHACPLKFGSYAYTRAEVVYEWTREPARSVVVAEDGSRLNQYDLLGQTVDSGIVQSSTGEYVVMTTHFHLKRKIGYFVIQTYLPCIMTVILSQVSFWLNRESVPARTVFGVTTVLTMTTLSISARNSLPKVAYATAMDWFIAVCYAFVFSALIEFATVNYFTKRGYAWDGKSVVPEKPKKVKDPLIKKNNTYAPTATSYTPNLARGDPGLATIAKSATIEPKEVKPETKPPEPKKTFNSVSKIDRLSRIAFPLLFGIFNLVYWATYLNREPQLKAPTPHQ
T1 sequence (P18507 whole entry): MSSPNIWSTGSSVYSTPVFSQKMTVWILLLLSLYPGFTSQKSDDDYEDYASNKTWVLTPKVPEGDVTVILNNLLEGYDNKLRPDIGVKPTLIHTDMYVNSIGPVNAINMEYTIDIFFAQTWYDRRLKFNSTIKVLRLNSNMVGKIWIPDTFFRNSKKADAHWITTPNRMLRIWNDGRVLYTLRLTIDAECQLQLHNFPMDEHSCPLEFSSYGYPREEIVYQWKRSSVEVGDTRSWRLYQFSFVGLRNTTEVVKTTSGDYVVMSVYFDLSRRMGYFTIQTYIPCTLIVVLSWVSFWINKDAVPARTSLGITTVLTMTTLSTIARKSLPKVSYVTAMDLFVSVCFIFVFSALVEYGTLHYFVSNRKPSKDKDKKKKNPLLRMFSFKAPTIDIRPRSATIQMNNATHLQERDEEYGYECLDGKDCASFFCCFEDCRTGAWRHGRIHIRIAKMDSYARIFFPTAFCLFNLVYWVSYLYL
T1 sequence (P28472 whole entry): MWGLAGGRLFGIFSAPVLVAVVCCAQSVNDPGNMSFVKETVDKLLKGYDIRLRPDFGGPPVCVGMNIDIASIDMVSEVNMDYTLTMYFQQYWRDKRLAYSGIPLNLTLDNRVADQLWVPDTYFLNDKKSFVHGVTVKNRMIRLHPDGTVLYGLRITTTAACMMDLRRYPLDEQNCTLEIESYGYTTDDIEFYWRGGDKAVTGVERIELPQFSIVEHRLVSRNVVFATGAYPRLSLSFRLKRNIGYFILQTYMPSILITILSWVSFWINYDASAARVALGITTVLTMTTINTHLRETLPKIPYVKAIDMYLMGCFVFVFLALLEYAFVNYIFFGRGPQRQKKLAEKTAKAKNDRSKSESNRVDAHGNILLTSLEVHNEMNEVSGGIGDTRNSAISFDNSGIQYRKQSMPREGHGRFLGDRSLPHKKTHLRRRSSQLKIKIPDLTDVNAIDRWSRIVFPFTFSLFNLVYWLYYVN

[2] = target: T2, GABA-A receptor; alpha-2/beta-3/gamma-2 (Homo sapiens, UniProt P18507+P28472+P47869); assay: Binding affinity to human recombinant gamma-aminobutyric-acid (GABA) A receptor alpha-2-beta-3-gamma-2; format: protein-complex assay
T2 sequence (P18507 whole entry): T1 sequence (P18507 whole entry)
T2 sequence (P28472 whole entry): T1 sequence (P28472 whole entry)
T2 sequence (P47869 whole entry): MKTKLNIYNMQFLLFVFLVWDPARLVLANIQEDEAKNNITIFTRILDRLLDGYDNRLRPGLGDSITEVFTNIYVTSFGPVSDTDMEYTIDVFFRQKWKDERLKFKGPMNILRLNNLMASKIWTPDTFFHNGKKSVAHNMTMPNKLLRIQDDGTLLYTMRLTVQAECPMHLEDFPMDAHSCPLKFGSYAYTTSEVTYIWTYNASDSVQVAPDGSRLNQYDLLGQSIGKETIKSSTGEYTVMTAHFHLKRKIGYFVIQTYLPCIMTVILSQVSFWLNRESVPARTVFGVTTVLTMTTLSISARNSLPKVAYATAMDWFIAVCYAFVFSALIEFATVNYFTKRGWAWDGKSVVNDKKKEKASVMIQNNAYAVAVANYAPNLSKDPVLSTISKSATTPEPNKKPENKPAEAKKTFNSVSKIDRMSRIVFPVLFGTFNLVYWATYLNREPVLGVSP

[3] = target: T3, GABA-A receptor; alpha-5/beta-3/gamma-2 (Homo sapiens, UniProt P18507+P28472+P31644); assay: Binding affinity for human recombinant gamma-aminobutyric-acid (GABA) A receptor alpha-5-beta-3-gamma-2; format: protein-complex assay
T3 sequence (P18507 whole entry): T1 sequence (P18507 whole entry)
T3 sequence (P28472 whole entry): T1 sequence (P28472 whole entry)
T3 sequence (P31644 whole entry): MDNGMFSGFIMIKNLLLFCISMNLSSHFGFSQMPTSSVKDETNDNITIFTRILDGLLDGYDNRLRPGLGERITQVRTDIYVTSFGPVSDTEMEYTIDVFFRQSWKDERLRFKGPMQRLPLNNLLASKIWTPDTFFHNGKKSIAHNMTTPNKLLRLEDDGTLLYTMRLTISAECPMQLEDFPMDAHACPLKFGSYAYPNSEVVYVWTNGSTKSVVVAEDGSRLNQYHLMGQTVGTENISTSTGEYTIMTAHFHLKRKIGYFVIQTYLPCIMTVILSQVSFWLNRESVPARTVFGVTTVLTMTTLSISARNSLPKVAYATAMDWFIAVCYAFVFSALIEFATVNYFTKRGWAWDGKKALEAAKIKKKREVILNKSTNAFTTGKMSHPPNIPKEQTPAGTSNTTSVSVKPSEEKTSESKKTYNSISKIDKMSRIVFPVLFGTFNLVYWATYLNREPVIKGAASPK

[4] = target: T4, GABA-A receptor; alpha-3/beta-3/gamma-2 (Homo sapiens, UniProt P18507+P28472+P34903); assay: Binding affinity for human recombinant gamma-aminobutyric-acid (GABA) A receptor alpha-3-beta-3-gamma-2; format: protein-complex assay
T4 sequence (P18507 whole entry): T1 sequence (P18507 whole entry)
T4 sequence (P28472 whole entry): T1 sequence (P28472 whole entry)
T4 sequence (P34903 whole entry): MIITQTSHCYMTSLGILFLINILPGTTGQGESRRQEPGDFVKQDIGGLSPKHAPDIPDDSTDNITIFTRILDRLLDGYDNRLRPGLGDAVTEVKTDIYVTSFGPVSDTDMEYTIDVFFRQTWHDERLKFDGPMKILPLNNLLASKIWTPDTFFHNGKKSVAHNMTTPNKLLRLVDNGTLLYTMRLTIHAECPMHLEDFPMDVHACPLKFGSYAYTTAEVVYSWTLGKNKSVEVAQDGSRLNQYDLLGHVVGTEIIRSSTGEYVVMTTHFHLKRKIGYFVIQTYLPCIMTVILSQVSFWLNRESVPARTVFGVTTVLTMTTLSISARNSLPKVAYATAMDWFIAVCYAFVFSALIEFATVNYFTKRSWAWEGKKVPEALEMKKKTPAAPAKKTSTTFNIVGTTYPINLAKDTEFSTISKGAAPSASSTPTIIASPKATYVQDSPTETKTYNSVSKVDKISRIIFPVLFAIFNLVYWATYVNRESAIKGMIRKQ

[5] = target: GABA-A receptor; alpha-6/beta-3/gamma-2 (Homo sapiens, UniProt P18507+P28472+Q16445); assay: Binding affinity for human recombinant gamma-aminobutyric-acid (GABA) A receptor alpha-6-beta-3-gamma-2; format: protein-complex assay
Outline: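 Ltk⁻ cells expressing human α6β3γ2 were harvested by scraping into PBS, centrifuged at 3000g and resuspended in 10 mM KH₂PO₄/100 mM KCl (pH 7.4). Incubation was 1 h at 4 °C with filter harvest and scintillation counting.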

[6] = Selectivity ratio of alpha1 beta-3 gamma2 GABA A / BzR and alpha5 beta-3 gamma2 GABA A / BzR

Chain of GABA-A receptor; alpha-6/beta-3/gamma-2 (Q16445 whole entry, one chain of several): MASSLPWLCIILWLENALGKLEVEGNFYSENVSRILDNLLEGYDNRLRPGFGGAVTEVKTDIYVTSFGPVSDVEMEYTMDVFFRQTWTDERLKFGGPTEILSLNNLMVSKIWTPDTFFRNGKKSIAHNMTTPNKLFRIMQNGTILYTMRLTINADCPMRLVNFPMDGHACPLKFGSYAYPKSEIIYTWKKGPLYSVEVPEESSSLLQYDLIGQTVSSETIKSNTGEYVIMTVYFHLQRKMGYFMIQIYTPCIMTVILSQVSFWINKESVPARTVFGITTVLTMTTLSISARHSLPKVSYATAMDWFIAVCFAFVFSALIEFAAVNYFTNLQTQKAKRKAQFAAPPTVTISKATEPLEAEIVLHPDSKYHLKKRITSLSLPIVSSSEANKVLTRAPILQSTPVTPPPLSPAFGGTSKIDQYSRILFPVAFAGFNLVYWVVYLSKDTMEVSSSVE

Row | SMILES | Ki [1] | Ki [2] | Ki [3] | Ki [4] | Ki [5] | Ratio [6]
1 | Clc1cccn2c1nc1c3c4ccccc4nc-3c[nH]c12 | > 3000 nM | > 3000 nM | > 10000 nM | > 3000 nM | > 10000 nM | –
2 | C#Cc1ccc2ncc3c(=O)n(-c4ccccc4)[nH]c3c2c1 | 0.08 nM | 0.06 nM | 0.08 nM | 0.02 nM | – | –
3 | O=C1CN=C(c2ccccc2[N+](=O)[O-])c2cc(Br)ccc2N1 | – | 31 nM | 199 nM | 52 nM | > 3000 nM | 0.08
4 | O=[N+]([O-])c1ccc2[nH]c3cnc([N+](=O)[O-])cc3c2c1 | 12.9 nM | 83.1 nM | 314 nM | – | > 50000 nM | –
5 | c1ccc2c(c1)[nH]c1c2ncc2[nH]c3ccccc3c21 | 1.1 nM | 1.2 nM | 40.3 nM | 1.1 nM | > 1000 nM | –
6 | Clc1ccc2c(c1)[nH]c1c2ncc2[nH]c3ccccc3c21 | 3.9 nM | 12.2 nM | 210 nM | 24.4 nM | > 10000 nM | –
7 | O=C1C2C=Nc3ccccc3C2=NN1c1ccccc1 (stereo unspecified) [CGS-8216] | 0.05 nM | 0.08 nM | 0.25 nM | 0.12 nM | 17 nM | –
8 | COC(=O)c1cc2c3cc(NCc4ccc5ccccc5c4)ccc3nc-2c[nH]1 | 30.7 nM | 205 nM | 814 nM | 271 nM | > 10000 nM | –
9 | CC(C)(C)OC(=O)c1ncn2c1[C@@H]1CCCN1C(=O)c1c(Br)cccc1-2 [BRETAZENIL] | 0.35 nM | 0.64 nM | 0.5 nM | 0.2 nM | 12.7 nM | –
10 | CCc1c(C(=O)NN)[nH]cc2nc3cc(OC)c(OC)cc3c1-2 | 896 nM | > 1000 nM | 91.5 nM | 570 nM | > 3000 nM | –
11 | CN1Cc2c(C(=O)OC(C)(C)C)ncn2-c2ccc(N=[N+]=[N-])cc2C1=O | – | 22.1 nM | – | 9.84 nM | – | 24.3
12 | CCCOc1ccc2c(c1)c1c(COC)c(C(=O)OCC)ncc1n2C | 25.6 nM | 105 nM | 161 nM | 164 nM | > 10000 nM | –
13 | COCc1c(SC#N)[nH]cc2nc3ccc(OCc4ccccc4)cc3c1-2 | 25 nM | 82.6 nM | 159 nM | 58.8 nM | > 10000 nM | –
14 | CCOC(=O)c1[nH]cc2nc3ccc(O)cc3c-2c1COC | 2 nM | 5.4 nM | 18.5 nM | 10.8 nM | 3000 nM | –
15 | CCOC(=O)c1[nH]cc2nc3ccc(OC)cc3c-2c1CC | 1.6 nM | 2.9 nM | 1 nM | 2.8 nM | > 1000 nM | –
16 | Cc1nnc2n1-c1ccc(Cl)cc1C(c1ccccc1Cl)=NC2 [TRIAZOLAM] | – | 0.59 nM | – | – | > 10000 nM | –
17 | S=C=Nc1cc2c3ccccc3nc-2c[nH]1 | 67.2 nM | 120 nM | > 3000 nM | 141 nM | > 10000 nM | –
18 | c1ccc2c(c1)[nH]c1cnc3c(nc4ccccn43)c12 | 105 nM | 228 nM | > 3000 nM | 284 nM | > 10000 nM | –
19 | O=c1c2cnc3ccccc3c2[nH]n1-c1ccc(Br)cc1 | 0.18 nM | 0.21 nM | 1.3 nM | 0.25 nM | 40 nM | –
20 | N#CSc1ccc2[nH]c3cnc(SC#N)cc3c2c1 | 13.6 nM | 423 nM | 2910 nM | – | > 5000 nM | –
21 | O=c1c2c[nH]c3ccc(Br)cc3c-2nn1-c1ccccc1 | 0.06 nM | 0.08 nM | 0.12 nM | 0.05 nM | 4 nM | –
22 | c1ccc2c(c1)[nH]c1cnc3c4ccncc4[nH]c3c12 | 3 nM | 23.8 nM | 240 nM | 30.5 nM | > 10000 nM | –
23 | O=[N+]([O-])c1ccc2[nH]c3c[nH]c4c5ccccc5nc-4c3c2c1 | 244 nM | 500 nM | 1560 nM | 532 nM | > 10000 nM | –
24 | COc1ccc2c(c1)ncc1c(=O)n(-c3ccccc3)[nH]c12 | 1.34 nM | 1.31 nM | 0.84 nM | 1.26 nM | 2.03 nM | –
25 | COC(=O)c1cc2c(cn1)[nH]c1ccc(NCc3ccccc3)cc12 | 5.42 nM | 30.2 nM | 475 nM | 48.9 nM | > 10000 nM | –
26 | COC(=O)c1cc2c3cc(NC4CCCCC4)ccc3nc-2c[nH]1 | 2.39 nM | 17.4 nM | 316 nM | 14.4 nM | > 10000 nM | –
27 | c1ccc(COc2ccc3c(c2)[nH]c2c3ncc3[nH]c4ccccc4c32)cc1 | 432 nM | 3000 nM | > 10000 nM | 3000 nM | > 10000 nM | –
28 | C#Cc1ccc(-n2[nH]c3c(cnc4ccccc43)c2=O)cc1 | 0.07 nM | 0.03 nM | 0.17 nM | 0.04 nM | – | –
29 | CCCOc1ccc2[nH]c3cnc(C(=O)NN)c(COC)c3c2c1 | 46 nM | 422 nM | 108 nM | 400 nM | > 300 nM | –
